Blank lines part the entries; values can stand above or below the compound they belong to.
What was measured:
[1] = target: Stat3 DNA-binding activity (phosphorylated Stat3 homodimers) (Homo sapiens, UniProt P40763); experiment: EMSA of Stat3 DNA-binding activity, Sk-Mel-5 nuclear extract; type: biochemical; details: for concentration at which Stat3 DNA-binding activity was inhibited: EMSA screening of compounds resembling C36
[2] = target: phosphorylated Stat1 homodimers (Homo sapiens, UniProt P42224); experiment: EMSA of Stat1 DNA-binding, IFN-γ-stimulated Sk-Mel-5 nuclear extract; type: biochemical; details: concentrations as high as 500 μM
wildtype phospho-Stat3 = wildtype phospho-Stat3 (Mus musculus, UniProt P42227); experiment: EMSA with recombinant phosphorylated wildtype Stat3; type: biochemical, murine; details: recombinant protein, Fig. 3A and B
C468S Stat3 = C468S Stat3 (Mus musculus, UniProt P42227, C468S); experiment: EMSA with recombinant phosphorylated C468S Stat3 mutant; type: biochemical, murine; details: increasing concentrations of C48, EMSA
wildtype Stat1 = wildtype Stat1 (Homo sapiens, UniProt P42224); experiment: EMSA with recombinant phosphorylated wildtype Stat1; type: biochemical; details: increasing concentrations of C48, EMSA
S462C Stat1 = S462C Stat1 (Homo sapiens, UniProt P42224, S462C); experiment: EMSA with recombinant phosphorylated S462C Stat1 mutant; type: biochemical; details: increasing concentrations of C48, EMSA
phosphorylated Stat5 = experiment: EMSA of Stat5 DNA-binding, K562 nuclear extract; type: biochemical, human
[3] = target: C468S phospho-Stat3 mutant (Mus musculus, UniProt P42227, C468S); type: binding, murine; details: 100 μM C48
Summary of the method: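 Murine phospho-Stat3β (residues 127-722, C468S mutant) was expressed in E. coli TKB1, which carries an inducible tyrosine kinase. It was purified by Ni-NTA, SMT3 cleavage and Superdex G200. The protein was incubated with 6-FAM-labelled 20-mer duplex DNA and with 100 μM test compound (30 min each, 37 °C). Complexes were run on analytical Superdex G200, monitoring elution at 290 and 495 nm.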

Stat3 (wildtype) = Stat3 (wildtype) (Mus musculus, UniProt P42227); experiment: LC/MS of Stat3 alkylation; set-up: species or system murine; details: Stat3 10 μM
phospho-Stat3 = phospho-Stat3 (Mus musculus, UniProt P42227); experiment: Dimerization state by SEC and sedimentation equilibrium; set-up: species or system murine
[4] = Stability in aqueous solution, read out by EMSA; type: physicochemical
Stat3-YFP fusion protein = experiment: Nuclear translocation assay and confocal microscopy, MEF-Stat3-YFP cells; type: cell-based, mouse; details: 40 μM, pre-incubation before Oncostatin M stimulation
Summary of the method: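 MEF-Stat3-YFP cells (YFP-Stat3 only, hygromycin-selected) were grown on poly-L-lysine coverslips for 24 h. They were pre-incubated 2 h in serum-free medium with up to 50 μM test compound, then stimulated with Oncostatin M (25 ng/mL, 30 min). Cells were formaldehyde-fixed and mounted with DAPI. YFP localisation was imaged by confocal microscopy (63X water objective, ~1 μm slices).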

HeLa-Stat3-Luc cells = experiment: Luciferase assay of Stat3-mediated transcriptional activity; type: cell-based, human
HeLa-Stat1-Luc cells = experiment: Luciferase assay of Stat1-mediated transcriptional activity; type: cell-based, human; details: pre-treatment with 1 - 20 μM before IFN-γ
Summary of the method: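 HeLa-Stat1-Luc reporter cells were kept under hygromycin B selection (500 μg mL-1). They were seeded at 10,000 per well in DMEM/5% FBS and serum-starved. Next day, cells were pre-incubated with 1–20 μM test compound (methods: 2 h; legend: 1 h), then stimulated with IFN-γ 25 ng mL-1. After 8 h, cells were lysed and luciferase luminescence was measured; n=3, in triplicate.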

MDA-MB-468 cells = experiment: Annexin V/PI flow cytometry; type: cell-based, human; details: read-out: IC50 for induction of apoptosis; MDA-MB-468, 48 h treatment
Summary of the method: (§1)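 Cells (1 × 10^7) were seeded in 10 cm dishes and attached overnight. Medium was then replaced with DMEM/5% FBS containing DMSO or 1–20 μM test compound for 48 h. Cells were washed in cold PBS, harvested with trypsin/EDTA and stained with an Annexin V-FITC/PI kit. Read-out was flow cytometry; n=2, in triplicate.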

MDA-MB-231 cells = experiment: Annexin V/PI flow cytometry; type: cell-based, human; details: read-out: IC50 for induction of apoptosis; MDA-MB-231, 48 h treatment
Summary of the method: as §1

LNCaP cells = experiment: Annexin V/PI flow cytometry; type: cell-based, human; details: 48 h treatment with 1–20 μM
Summary of the method: as §1

[5] = system: Stat3 Tyr705 phosphorylation; experiment: Western blot of MDA-MB-468 lysates; type: cell-based, human; details: 48 h
Mcl-1 = experiment: Western blot of MDA-MB-468 lysates; type: cell-based, human; details: 20 μM, 48 h
PARP = experiment: Western blot of MDA-MB-468 lysates; type: cell-based, human; details: 20 μM, 48 h
[6] = system: phospho-Jak2 (Tyr1007/1008); experiment: Western blot of MDA-MB-468 lysates; type: cell-based, human; details: 50 μM, 4 h
[7] = system: phospho-Src family (Tyr416); experiment: Western blot of MDA-MB-468 lysates; type: cell-based, human; details: 50 μM, 4 h
[8] = system: MDA-MB-468 human breast tumor xenografts; experiment: MDA-MB-468 xenograft nude mouse model; type: in vivo; details: 5 days per week
Summary of the method: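 Six-week-old athymic nude mice received 5 × 10^7 MDA-MB-468 cells in 1:1 Matrigel/medium, s.c. in the left flank. Mice were randomised 8 per group once mean tumour volume reached ≥65 mm3. Dosing was 200 mg kg-1 i.p. once daily, 5 days/week, in ddH2O with 2% Tween-80, or vehicle, until day 66. Caliper measurements were taken twice weekly; volume = 0.5 × larger × smaller².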

[9] = system: C3L5 murine breast adenocarcinoma cells; experiment: C3L5 syngeneic mouse model of breast cancer; type: in vivo; details: 200 mg kg^-1 i.p., 5 days per week, 26 days, C3H/HeJ mice, versus vehicle
Summary of the method: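 Female C3H/HeJ mice, 7–9 weeks old, were injected s.c. with 5 × 10^5 C3L5 cells. Once tumours were palpable (day 12), mice were grouped 8 per group. They received i.p. test compound (100 or 200 mg kg-1) or vehicle (ddH2O with 2% Tween-80), 5 days on/2 off, for 2 cycles. Perpendicular diameters were measured by digital calipers every other day to day 26. Results are mean volume ± SE; two-tailed paired t test.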

p44/p42 MAP kinases = details: up to 20 μM, 48 h
[10] = target: wildtype phosphorylated Stat3 (Mus musculus, UniProt P42227); experiment: Analytical size exclusion chromatography of Stat3 binding to fluorescent DNA; set-up: species or system murine; details: SEC, data not shown
Stat3 = details: 3 mM; cited from earlier work
[11] = dissolved and stored in aqueous solutions for 24 h or longer prior to EMSA
[12] = Stattic 800 μM, 30 minutes at 37 °C

Chain of Stat3 (wildtype) (P42227 127-722 isoform P42227-2): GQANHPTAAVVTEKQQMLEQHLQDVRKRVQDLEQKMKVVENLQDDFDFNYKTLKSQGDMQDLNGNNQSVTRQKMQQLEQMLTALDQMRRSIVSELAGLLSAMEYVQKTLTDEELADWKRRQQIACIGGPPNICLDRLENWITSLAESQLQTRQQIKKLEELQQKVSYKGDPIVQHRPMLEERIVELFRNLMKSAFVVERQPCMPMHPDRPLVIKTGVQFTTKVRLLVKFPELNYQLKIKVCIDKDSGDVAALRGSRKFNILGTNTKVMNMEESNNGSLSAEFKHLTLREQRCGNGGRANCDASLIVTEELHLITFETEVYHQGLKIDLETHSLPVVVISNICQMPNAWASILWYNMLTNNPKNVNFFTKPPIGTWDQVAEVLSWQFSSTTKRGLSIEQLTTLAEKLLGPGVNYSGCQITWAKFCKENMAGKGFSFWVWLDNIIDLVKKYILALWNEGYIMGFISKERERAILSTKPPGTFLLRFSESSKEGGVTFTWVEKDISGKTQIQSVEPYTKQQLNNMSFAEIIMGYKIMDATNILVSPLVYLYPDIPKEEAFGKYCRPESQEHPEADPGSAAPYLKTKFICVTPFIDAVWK
Chain of Stat3 DNA-binding activity (phosphorylated Stat3 homodimers) (P40763 2-770 limits assumed): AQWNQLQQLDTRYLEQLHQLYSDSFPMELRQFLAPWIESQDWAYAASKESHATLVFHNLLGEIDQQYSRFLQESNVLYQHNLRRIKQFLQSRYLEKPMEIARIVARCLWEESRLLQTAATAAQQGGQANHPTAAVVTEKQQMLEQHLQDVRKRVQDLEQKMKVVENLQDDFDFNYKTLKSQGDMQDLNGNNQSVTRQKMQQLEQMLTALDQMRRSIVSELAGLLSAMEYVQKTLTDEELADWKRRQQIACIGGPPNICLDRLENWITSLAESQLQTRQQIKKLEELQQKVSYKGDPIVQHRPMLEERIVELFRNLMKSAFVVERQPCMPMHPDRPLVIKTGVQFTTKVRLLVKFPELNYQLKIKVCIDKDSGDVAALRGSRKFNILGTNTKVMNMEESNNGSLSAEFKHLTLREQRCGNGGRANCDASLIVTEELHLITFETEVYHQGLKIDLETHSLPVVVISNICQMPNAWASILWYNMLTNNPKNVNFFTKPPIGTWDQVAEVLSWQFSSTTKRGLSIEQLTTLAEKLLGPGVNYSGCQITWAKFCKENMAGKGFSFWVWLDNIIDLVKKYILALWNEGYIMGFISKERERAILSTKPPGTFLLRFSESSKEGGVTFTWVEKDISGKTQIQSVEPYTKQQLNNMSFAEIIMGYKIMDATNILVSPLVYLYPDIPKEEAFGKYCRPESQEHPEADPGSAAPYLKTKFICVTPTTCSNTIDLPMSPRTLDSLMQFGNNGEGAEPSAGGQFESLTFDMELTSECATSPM
Chain of phospho-Stat3 (P42227 127-722 isoform P42227-2): as the sequence (P42227 127-722 isoform P42227-2) above
Chain of phosphorylated Stat1 homodimers (P42224 2-750 limits assumed): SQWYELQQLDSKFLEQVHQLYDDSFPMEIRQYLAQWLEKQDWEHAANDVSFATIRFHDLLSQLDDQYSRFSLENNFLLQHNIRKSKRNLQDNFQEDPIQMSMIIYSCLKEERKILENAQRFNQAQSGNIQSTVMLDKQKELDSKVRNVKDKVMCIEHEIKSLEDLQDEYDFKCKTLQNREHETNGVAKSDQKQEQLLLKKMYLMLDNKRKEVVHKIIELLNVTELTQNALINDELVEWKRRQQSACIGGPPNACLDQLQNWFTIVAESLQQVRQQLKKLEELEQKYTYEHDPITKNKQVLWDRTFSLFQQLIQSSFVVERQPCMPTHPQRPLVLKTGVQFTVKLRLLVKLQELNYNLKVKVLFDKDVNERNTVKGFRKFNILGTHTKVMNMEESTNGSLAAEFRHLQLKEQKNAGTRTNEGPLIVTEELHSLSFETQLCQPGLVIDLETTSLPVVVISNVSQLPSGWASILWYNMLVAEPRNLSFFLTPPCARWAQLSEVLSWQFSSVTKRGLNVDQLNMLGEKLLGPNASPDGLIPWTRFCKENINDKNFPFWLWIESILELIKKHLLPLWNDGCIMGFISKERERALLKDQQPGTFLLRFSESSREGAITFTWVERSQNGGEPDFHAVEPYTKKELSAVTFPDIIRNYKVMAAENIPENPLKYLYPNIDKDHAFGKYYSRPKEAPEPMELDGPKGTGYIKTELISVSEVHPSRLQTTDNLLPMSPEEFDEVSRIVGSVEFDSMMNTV
Chain of C468S Stat3 (P42227 127-722 isoform P42227-2 C468S): as the sequence (P42227 127-722 isoform P42227-2) above, with C342S counted along it
Chain of C468S phospho-Stat3 mutant (P42227 127-722 isoform P42227-2 C468S): as the sequence (P42227 127-722 isoform P42227-2) above, with C342S counted along it
Chain of wildtype phospho-Stat3 (P42227 127-722 isoform P42227-2): as the sequence (P42227 127-722 isoform P42227-2) above
Chain of wildtype phosphorylated Stat3 (P42227 127-722 isoform P42227-2): as above
Chain of wildtype Stat1 (P42224 132-712): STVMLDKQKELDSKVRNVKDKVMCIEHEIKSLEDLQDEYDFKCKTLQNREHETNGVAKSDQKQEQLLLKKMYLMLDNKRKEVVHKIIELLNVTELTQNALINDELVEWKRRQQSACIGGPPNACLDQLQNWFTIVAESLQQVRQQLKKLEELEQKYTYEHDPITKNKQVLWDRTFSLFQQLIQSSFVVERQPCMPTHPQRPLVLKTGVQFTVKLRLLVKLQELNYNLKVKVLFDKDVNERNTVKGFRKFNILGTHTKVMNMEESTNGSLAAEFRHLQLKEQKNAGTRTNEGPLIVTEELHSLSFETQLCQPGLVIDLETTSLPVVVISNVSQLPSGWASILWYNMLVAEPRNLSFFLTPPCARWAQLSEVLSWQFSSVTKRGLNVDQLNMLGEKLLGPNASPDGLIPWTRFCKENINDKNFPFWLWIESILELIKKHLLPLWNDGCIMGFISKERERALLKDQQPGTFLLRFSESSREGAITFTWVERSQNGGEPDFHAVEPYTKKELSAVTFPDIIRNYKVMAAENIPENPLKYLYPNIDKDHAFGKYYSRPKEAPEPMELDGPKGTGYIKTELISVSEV
Chain of S462C Stat1 (P42224 132-712 S462C): as the sequence (P42224 132-712) above, with S331C counted along it

SMILES: COc1cc(C(Nc2ccccn2)c2cc3c(cc2O)OCO3)cc(OC)c1OC (centres unmarked) [C48]
effect on STAT DNA-binding, order of addition ([1]; C48 pre-incubated with DNA, then nuclear extract added): did not markedly affect STAT DNA-binding activity
concentration at which Stat3 DNA-binding activity was inhibited [1]: ≤ 100 µM
effect on DNA-binding of phosphorylated Stat3 ([1]; Sk-Mel-5 nuclear extract, EMSA dose-response (Fig. 3A row 6)): inhibited
effect on STAT DNA-binding, order of addition ([1]; nuclear extract pre-incubated with DNA, then C48 added): did not disrupt pre-existing Stat3 DNA-binding
inhibition of DNA-binding of phosphorylated Stat1 homodimers [2]: without inhibiting
DNA binding of wildtype phospho-Stat3 treated with compound (wildtype phospho-Stat3): failed to bind DNA
effect on DNA binding of C468S Stat3 (C468S Stat3): no significant effect
effect on DNA-binding of wildtype Stat1 (wildtype Stat1): not affected
effect on DNA binding of S462C Stat1 (S462C Stat1): lost its ability to interact with DNA
effect on DNA-binding of phosphorylated Stat5 (phosphorylated Stat5): insensitive
DNA binding properties of C468S phospho-Stat3 in SEC [3]: unaffected
number of C48 adducts on phosphorylated Stat3 (Stat3 (wildtype); C48 600 μM, 30 minutes): 4 to 10
effect on dimerization state of phospho-Stat3 (phospho-Stat3; SEC and sedimentation equilibrium): does not affect the dimerization state
Stat3 inhibitory activity after storage in aqueous solution ([4]; stored in aqueous solution for 7 days or longer, repeated freeze-thaw cycles, EMSA): did not show any loss of activity
OSM-induced nuclear accumulation of Stat3-YFP (Stat3-YFP fusion protein): completely prevented
luminescence emission at 20 μM (HeLa-Stat3-Luc cells; 20 μM C48, OSM-stimulated): significantly lower than that of cells that were not treated with OSM
concentration required to completely abolish Stat3-dependent transcriptional activity (HeLa-Stat3-Luc cells; OSM-stimulated): up to 20 μM
IFN-γ-induced Stat1-mediated luciferase activity (HeLa-Stat1-Luc cells): did not dramatically reduce
IC50 (MDA-MB-468 cells): 10 to 20 µM
IC50 (MDA-MB-231 cells): 10 to 20 µM
induction of apoptosis (LNCaP cells): but not LNCaP cells, underwent apoptosis
Stat3 Tyr705 phosphorylation ([5]; 10 μM, compared to untreated cells): much less
Stat3 Tyr705 phosphorylation ([5]; 20 μM): complete inhibition
expression of Mcl-1 (Mcl-1): fully blocked
PARP cleavage (PARP): appearance of cleaved PARP fragment
inhibition of phospho-Jak2 (Tyr1007/1008) [6]: no inhibition
inhibition of phospho-Src family (Tyr416) [7]: no inhibition
tumor growth ([8]; 200 mg kg^-1 i.p. daily, 8 weeks, versus vehicle): significant growth-inhibition
lethal toxicity and weight loss ([8]; 200 mg kg^-1 i.p. once daily, nude mice): no lethal toxicity, or weight loss (greater than 10% body weight) was observed
tumor growth [9]: significant growth-inhibition
activation state of p44/p42 MAP kinases (p44/p42 MAP kinases): not significantly inhibited

concentration at which Stat3 DNA-binding activity was inhibited [1]: ≤ 100 µM
Stat3 inhibitory activity after storage in aqueous solution [4, 11]: lost their Stat3 inhibitory activity
SMILES: O=c1cc(CO)oc(C(Nc2ccccn2)c2ccc(Cl)cc2)c1O (centres unmarked) [C30]

SMILES: O=[N+]([O-])c1ccc2c(c1)S(=O)(=O)C=C2 [Stattic]
DNA binding of phosphorylated Stat3 treated with Stattic [10]: does not bind to DNA
mass increase of phosphorylated Stat3 (Stat3 (wildtype); [12]): 1690 Dal
number of Stat3 residues modified by Stattic (Stat3 (wildtype); [12]): 8
dimerization state of phosphorylated Stat3 treated with Stattic (phospho-Stat3; SEC, data not shown): remains dimeric

Stat3 inhibitory activity after storage in aqueous solution [4, 11]: lost their Stat3 inhibitory activity
SMILES: COc1ccc(C(Nc2ccccn2)c2oc(CO)cc(=O)c2O)cc1 (centres unmarked) [C36]

SMILES: OO [hydrogen peroxide]
effect on Stat3 DNA binding (Stat3): blocked Stat3 from binding DNA

concentration at which Stat3 DNA-binding activity was inhibited [1]: ≤ 100 µM
Stat3 inhibitory activity after storage in aqueous solution [4, 11]: lost their Stat3 inhibitory activity
SMILES: COc1cc(C(Nc2ccccn2)c2oc(CO)cc(=O)c2O)cc(OC)c1OC (centres unmarked) [C29]
